Reference: PMC5900333 (ACS Medicinal Chemistry Letters, 2018)

Legend:
Rat pharmacokinetics = conditions: both, Sprague-Dawley, in vivo, iv
[1] = target: rabbit fast skeletal muscle myofibrils (Oryctolagus cuniculus, UniProt P02586+P02641+P02643); assay: Fast skeletal myofibril ATPase assay; format: biochemical; conditions: 14 vs 13; 25 vs bromo 14
Summary of the method: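 Rabbit fast skeletal muscle myofibrils; the read-out is the rate of ATP hydrolysis. The assay runs at a calcium level of 25% of that giving a maximal response in control preparations. AC40 is the test compound concentration that raises myofibril ATPase activity by 40%. Experiments were run in duplicate, and the fold potency change is taken from the AC40 values.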

[2] = ALS patients taking both 25 and Riluzole; cited from earlier work
Mouse pharmacokinetics = conditions: in vivo, iv, 1 mg/kg
CYP1A2 = target: T1, CYP1A2 (Homo sapiens, UniProt P05177); assay: Cytochrome P450 inhibition and time-dependent inhibition; format: in vitro ADME; conditions: liver microsomes, probe phenacetin
T1 sequence (P05177 1-516): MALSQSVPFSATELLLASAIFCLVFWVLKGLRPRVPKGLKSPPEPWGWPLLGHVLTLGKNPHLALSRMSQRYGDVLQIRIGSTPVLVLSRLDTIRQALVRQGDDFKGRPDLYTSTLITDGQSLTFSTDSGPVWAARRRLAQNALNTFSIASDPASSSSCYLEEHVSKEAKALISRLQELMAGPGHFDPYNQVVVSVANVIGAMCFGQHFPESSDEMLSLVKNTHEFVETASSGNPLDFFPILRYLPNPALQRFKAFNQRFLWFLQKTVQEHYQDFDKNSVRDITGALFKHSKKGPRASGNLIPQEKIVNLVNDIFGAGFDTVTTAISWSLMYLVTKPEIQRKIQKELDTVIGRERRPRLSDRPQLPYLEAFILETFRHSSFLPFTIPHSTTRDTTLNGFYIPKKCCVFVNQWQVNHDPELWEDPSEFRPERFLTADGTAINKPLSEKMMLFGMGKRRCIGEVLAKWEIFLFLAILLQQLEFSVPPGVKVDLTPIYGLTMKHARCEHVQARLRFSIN

[3] = In vivo clearance across nonclinical species vs hepatic blood flow
B6SJL-SOD1^G93A mouse = conditions: B6SJL-SOD1G93A mice, single dose; cited from earlier work
[4] = tested on: extensor digitorum longus (EDL) muscle; assay: In situ EDL muscle force; format: in vivo; conditions: rat, systemic infusion, submaximal stimulation rates
[5] = tested on: PT-EAMG (passive transfer experimental autoimmune myasthenia gravis) rat model; conditions: rats treated with anti-nAchRα antibody; cited from earlier work
patients with ALS = conditions: Phase 3, patients with ALS; ref VITALITY-ALS, NCT02496767; cited from earlier work
Microsomal turnover, rat = format: in vitro ADME
tibialis anterior = conditions: healthy humans, nerve stimulation; cited from earlier work
[6] = Microsomal turnover, human; format: in vitro ADME

Sequence of rabbit fast skeletal muscle myofibrils (P02586 2-160 limits assumed): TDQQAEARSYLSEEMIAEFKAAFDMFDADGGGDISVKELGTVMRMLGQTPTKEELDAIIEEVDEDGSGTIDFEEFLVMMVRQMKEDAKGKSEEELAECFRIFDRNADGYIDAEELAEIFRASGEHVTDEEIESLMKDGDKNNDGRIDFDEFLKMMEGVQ
Sequence of rabbit fast skeletal muscle myofibrils (P02643 2-182 limits assumed): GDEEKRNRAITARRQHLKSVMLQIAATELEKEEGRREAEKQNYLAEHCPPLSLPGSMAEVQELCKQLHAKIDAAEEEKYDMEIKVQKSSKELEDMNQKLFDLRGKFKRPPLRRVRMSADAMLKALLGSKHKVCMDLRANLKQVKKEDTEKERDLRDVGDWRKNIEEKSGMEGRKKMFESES
Sequence of rabbit fast skeletal muscle myofibrils (P02641 2-279 limits assumed): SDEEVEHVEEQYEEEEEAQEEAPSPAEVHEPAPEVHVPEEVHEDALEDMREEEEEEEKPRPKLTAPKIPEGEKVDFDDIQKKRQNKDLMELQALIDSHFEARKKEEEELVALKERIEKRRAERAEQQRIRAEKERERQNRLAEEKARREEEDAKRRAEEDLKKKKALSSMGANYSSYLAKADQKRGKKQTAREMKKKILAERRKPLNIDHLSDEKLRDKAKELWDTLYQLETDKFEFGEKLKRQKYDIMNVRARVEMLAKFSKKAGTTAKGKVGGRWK

Compound | clearance (Rat pharmacokinetics; 1 mg/kg) [mL/min/kg] | fold improvement in biochemical potency over comparator [1] [fold] | drug-drug interaction: change of Riluzole concentrations [2] | clearance (Mouse pharmacokinetics) [mL/min/kg] | IC50 shift at 30 min (CYP1A2) | in vivo clearance as share of hepatic blood flow [3] | muscle function and performance in ALS mouse model (B6SJL-SOD1^G93A mouse) | in situ EDL muscle force [4] | in situ EDL muscle force ([4]; listed as tirasemtiv) | grip strength [5] | primary end point: change from baseline in slow vital capacity (SVC) at 24 weeks (patients with ALS) | Re (r), ratio of extraction in microsomes (Microsomal turnover, rat) | force produced by the tibialis anterior (tibialis anterior) | clearance (Rat pharmacokinetics) [mL/min/kg] | Re (h), ratio of extraction in microsomes [6]
CCC(CC)n1c(=O)[nH]c2ncc(Br)nc21 [Compound 14] | 19 | 3 |  |  |  |  |  |  |  |  |  |  |  |  | 
CCC(CC)n1c(=O)[nH]c2ncc(Cl)nc21 [Compound 21] | 7.7 |  |  |  |  |  |  |  |  |  |  |  |  |  | 
C#Cc1cnc2nc(O)n(C(CC)CC)c2n1 [Compound 25, tirasemtiv] | 2.6 | 3 | approximate doubling of Riluzole concentrations | 13.9 | > 3 | less than 15 % of hepatic blood flow | significantly increased submaximal isometric force, forelimb grip strength, grid hang time, and rotarod performance | rapid, dose-dependent increases in muscle force at submaximal stimulation rates | concentration-dependent improvement in muscle force production in situ | increased grip strength | did not meet its primary end point | 0.26 | increased force produced by the tibialis anterior in a dose-, concentration-, and frequency-dependent manner | 2.6 | <0.21
